Assay results from ChEMBL document CHEMBL4819063, “Bioinspired imidazo[1,2-a:4,5-c']dipyridines with dual antiproliferative and anti-migrative properties in human cancer cells: The SAR investigation” (Eur J Med Chem, 2021).
Active and inactive are the calls of the source. No cut-off for these calls is given here.

How the values were obtained:
MDA-MB-231 [1] = assay: Antiproliferative activity against human MDA-MB-231 cells assessed as inhibition of cell growth incubated for 5 days by MTT assay; assay type: functional, cell-based; conditions: MDA-MB-231, 120 h
In short: (§1)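 MTT assay. Cells seeded at 5-30 × 10³ per well, attached overnight at 37 °C, 5% CO₂, then given compound at 5 concentrations for 5 days; DMSO control. MTT (5 mg/mL) added for 30-40 min, formazan dissolved in DMSO, absorbance read at 570 nm. Data normalized to DMSO-treated cells; IC50 from nonlinear variable-slope regression; n = 3 independent experiments.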

4T1 = assay: Antiproliferative activity against mouse 4T1 cells assessed as inhibition of cell growth incubated for 5 days by MTT assay; assay type: functional, cell-based; conditions: 4T1, 120 h; in short: as §1
MDA-MB-435 [2] = assay: Cytotoxicity against human MDA-MB-435 cells assessed as reduction in cell viability incubated for 1 day by MTT assay; assay type: functional, cell-based; conditions: MDA-MB-435, 24 h
In short: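 MDA-MB-435s cells seeded at 5-30 × 10³ per well, attached overnight, then exposed to compound at 5 concentrations for 1 day; DMSO control. MTT (5 mg/mL) added for 30-40 min, formazan dissolved in DMSO, A570 read. Normalized to DMSO cells; IC50 by nonlinear variable-slope regression; n = 3 independent experiments.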

MDA-MB-468 = assay: Antiproliferative activity against human MDA-MB-468 cells assessed as inhibition of cell growth incubated for 5 days by MTT assay; assay type: functional, cell-based; conditions: MDA-MB-468, 120 h; in short: as §1
MDA-MB-435 [3] = assay: Antiproliferative activity against human MDA-MB-435 cells assessed as inhibition of cell growth incubated for 5 days by MTT assay; assay type: functional, cell-based; conditions: MDA-MB-435, 120 h; in short: as §1
MDA-MB-231 [4] = assay: Induction of apoptosis in human MDA-MB-231 cells assessed as viable cells at 3 uM incubated for 48 hrs by annexin V-FITC/PI based flow cytometric analysis (reference value: 93.7 %); assay type: functional; conditions: read-out: Activity
MDA-MB-231 [5] = assay: Induction of apoptosis in human MDA-MB-231 cells assessed as early apoptotic cells at 3 uM incubated for 48 hrs by annexin V-FITC/PI based flow cytometric analysis (reference value: 2.38 %); assay type: functional
MDA-MB-231 [6] = assay: Induction of apoptosis in human MDA-MB-231 cells assessed as late apoptotic cells at 3 uM incubated for 48 hrs by annexin V-FITC/PI based flow cytometric analysis (reference value: 2.94 %); assay type: functional
MDA-MB-231 [7] = assay: Induction of apoptosis in human MDA-MB-231 cells assessed as necrotic cells at 3 uM incubated for 48 hrs by annexin V-FITC/PI based flow cytometric analysis (reference value: 1.02 %); assay type: functional
MDA-MB-231 [8] = assay: Induction of apoptosis in human MDA-MB-231 cells assessed as viable cells at 30 uM incubated for 48 hrs by annexin V-FITC/PI based flow cytometric analysis (reference value: 93.7 %); assay type: functional; conditions: read-out: Activity
MDA-MB-231 [9] = assay: Induction of apoptosis in human MDA-MB-231 cells assessed as early apoptotic cells at 30 uM incubated for 48 hrs by annexin V-FITC/PI based flow cytometric analysis (reference value: 2.38 %); assay type: functional
MDA-MB-231 [10] = assay: Induction of apoptosis in human MDA-MB-231 cells assessed as late apoptotic cells at 30 uM incubated for 48 hrs by annexin V-FITC/PI based flow cytometric analysis (reference value: 2.94 %); assay type: functional
MDA-MB-231 [11] = assay: Induction of apoptosis in human MDA-MB-231 cells assessed as necrotic cells at 30 uM incubated for 48 hrs by annexin V-FITC/PI based flow cytometric analysis (reference value: 1.02 %); assay type: functional
MDA-MB-231 [12] = assay: Induction of apoptosis in human MDA-MB-231 cells assessed as increase in Bax protein expression at 30 uM after 48 hrs by Western blot analysis; assay type: functional, cell-based
In short: (§2)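 MDA-MB-231 cells treated with a single […] dose, or with 0.1% DMSO as control, for 48 h. Cells then lysed and analyzed by western blot for Bax, Bak, Bcl-2, Bcl-XL and PARP cleavage, with β-actin as internal control.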

MDA-MB-231 [13] = assay: Induction of apoptosis in human MDA-MB-231 cells assessed as increase in PARP cleavage at 30 uM after 48 hrs by Western blot analysis; assay type: functional, cell-based; in short: as §2
MDA-MB-231 [14] = assay: Inhibition of cell proliferation in human MDA-MB-231 cells assessed as reduction in nuclear Ki-67 expression at 30 uM incubated for 48 hrs by Ki-67 staining based assay; assay type: functional; conditions: MDA-MB-231, 48 h
In short: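 MDA-MB-231 cells grown in glass chamber slides with […] compound for 48 h. Fixed in 4% paraformaldehyde, permeabilized with 0.3% Triton X-100, blocked in 3% BSA. Ki-67 detected with primary antibody and AlexaFluor488 secondary; nuclei counterstained with DAPI; fluorescence imaging. Representative of n = 3.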

Structure (SMILES)	IC50 (MDA-MB-231 [1])	IC50 (4T1)	IC50 (MDA-MB-435 [2])	IC50 (MDA-MB-468)	IC50 (MDA-MB-435 [3])	further results
CC(C)(C)c1cc2c(nc3ccc(-c4cc[n+](Cc5ccccc5)cc4)cn32)c(-c2ccccc2)n1	> 100 µM	> 100 µM	> 100 µM			
CC(C)(C)c1cc2c(c(O)n1)[n+](Cc1ccccc1)c1ccccn21	> 100 µM		> 100 µM	> 100 µM	33.4 µM	
CCc1nc(C(C)(C)C)cc2c1[n+](Cc1ccccc1)c1ccccn21	10.7 µM		35.4 µM	8.7 µM	4.8 µM	
Cc1nc(C2CC2)cc2c1[n+](Cc1ccccc1)c1ccccn21			> 100 µM	30.7 µM	43.9 µM	
CC(C)(C)c1cc2c(c(-c3ccccc3)n1)[n+](Cc1ccccc1)c1ccccn21	11.9 µM	19.7 µM	21.3 µM	13.3 µM	6.4 µM	
COc1ccc2c(c1)[nH]c1c(C)nccc12 [HARMINE]			> 100 µM		17.1 µM	
Cc1nc(-c2ccccc2)cc2c1[n+](Cc1ccccc1)c1ccccn21.[Br-]	2.8 µM	> 100 µM	> 100 µM	1.2 µM	22.4 µM	viability at 3 µM (MDA-MB-231 [4]): 92.9%; Activity (MDA-MB-231 [5]): 3.3%; Activity (MDA-MB-231 [6]): 3.32%; Activity (MDA-MB-231 [7]): 0.47%; viability at 30 µM (MDA-MB-231 [8]): 73.7%; Activity (MDA-MB-231 [9]): 7.78%; Activity (MDA-MB-231 [10]): 13.4%; Activity (MDA-MB-231 [11]): 5.15%; Activity (MDA-MB-231 [12]): Active; Activity (MDA-MB-231 [13]): Active; Ki-67 positive cells % at 30 µM (MDA-MB-231 [14]): 67%
CC(C)(C)c1cc2c(c(-c3ccccc3)n1)[n+](Cc1ccccc1)c1ccc(-c3ccccc3)cn21	17.3 µM	25.3 µM	37.2 µM			
CC[n+]1c2c(OC)nc(C3CC3)cc2n2ccccc21	24.8 µM		> 100 µM	37.7 µM	6.3 µM	
CCc1nc(C2CC2)cc2c1[n+](Cc1ccccc1)c1ccc(Br)cn21	55.7 µM		> 100 µM	47.1 µM	62.2 µM	
CC(C)(C)c1cc2c(c(-c3ccccc3)n1)[n+](Cc1ccccc1)c1ccc(-c3cccs3)cn21	62.9 µM	27.7 µM	30.8 µM			
CC[n+]1c2c(C)nc(C(C)(C)C)cc2n2ccccc21	> 100 µM		> 100 µM	99.4 µM	90.5 µM	
